Source: the M2OR odorant receptor database
Where a chain is given by its changes, count along the chain named.

molecular target: T1, OR2B3 (Homo sapiens) (UniProt O76000); conditions: stereoisomer not certain
T1 sequence (whole entry): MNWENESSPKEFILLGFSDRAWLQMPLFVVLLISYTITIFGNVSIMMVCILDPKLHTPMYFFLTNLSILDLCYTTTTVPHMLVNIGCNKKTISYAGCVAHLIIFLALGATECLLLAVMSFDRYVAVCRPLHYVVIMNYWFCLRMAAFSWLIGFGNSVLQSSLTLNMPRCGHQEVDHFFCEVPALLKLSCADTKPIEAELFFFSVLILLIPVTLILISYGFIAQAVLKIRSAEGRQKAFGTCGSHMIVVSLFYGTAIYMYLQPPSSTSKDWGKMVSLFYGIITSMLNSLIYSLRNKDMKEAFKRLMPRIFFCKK
Procedure, shortened: (§1)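 Values were gathered from published papers (main text and supplementary material), with extra details requested from the original authors when needed, and checked for typos and inconsistencies. Each receptor–molecule pair is called responsive (active) if the original authors judged the measured signal statistically different from baseline, and non-responsive (inactive) otherwise. Assay methods varied by source, often transient mammalian cell-line luciferase assays. Recorded details include cell line, G-protein, co-transfected protein and tags.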

SMILES	odorant receptor agonist call
CCCCCC(=O)C(C)C(C)=O (stereo not given)	inactive
CC1=C(O)C(=O)C(C)O1 (stereo not given)	inactive
CC(C)=CCCC(C)=CCO	inactive
CCC(S)C(C)CO (stereo not given)	inactive
CC(=O)OCc1ccccc1	inactive
CC(CO)CS (stereo not given)	inactive
CC1=C(O)C(=O)OC1C (stereo not given)	inactive
CCCCCC(S)C(C)CO (stereo not given)	inactive
CCCCC(S)C(C)CO (stereo not given)	inactive
CCCCCCC=CCCC=O	inactive
CCCC(S)CCOC(C)=O (stereo not given)	inactive

molecular target: T2, OR2B6 (Homo sapiens) (UniProt P58173); conditions: stereoisomer not certain
T2 sequence (whole entry): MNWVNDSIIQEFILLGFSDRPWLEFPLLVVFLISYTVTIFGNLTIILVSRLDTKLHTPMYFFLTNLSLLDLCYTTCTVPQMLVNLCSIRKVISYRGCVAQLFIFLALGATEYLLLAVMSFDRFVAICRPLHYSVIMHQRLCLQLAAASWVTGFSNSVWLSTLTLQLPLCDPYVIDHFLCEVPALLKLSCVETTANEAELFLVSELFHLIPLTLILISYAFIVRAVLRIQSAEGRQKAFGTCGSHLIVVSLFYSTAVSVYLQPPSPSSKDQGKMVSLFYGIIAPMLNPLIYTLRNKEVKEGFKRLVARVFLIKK
Procedure, shortened: as §1

SMILES	odorant receptor agonist call
CCCCCC(=O)C(C)C(C)=O (stereo not given)	inactive
CC1=C(O)C(=O)C(C)O1 (stereo not given)	inactive
CC(=O)c1c(C)c([N+](=O)[O-])c(C(C)(C)C)c([N+](=O)[O-])c1C	inactive
CCC(S)C(C)CO (stereo not given)	inactive
CC1CCCCCCCCCCCCC(=O)C1 (stereo not given)	inactive
CC(CO)CS (stereo not given)	inactive
CC1=C(O)C(=O)OC1C (stereo not given)	inactive
CCCCCC(S)C(C)CO (stereo not given)	inactive
CCCCC(S)C(C)CO (stereo not given)	inactive
CCCCCCC=CCCC=O	inactive
CCCC(S)CCOC(C)=O (stereo not given)	inactive

test system: T3, OR2BB; conditions: stereoisomer not certain
T3 sequence (whole entry): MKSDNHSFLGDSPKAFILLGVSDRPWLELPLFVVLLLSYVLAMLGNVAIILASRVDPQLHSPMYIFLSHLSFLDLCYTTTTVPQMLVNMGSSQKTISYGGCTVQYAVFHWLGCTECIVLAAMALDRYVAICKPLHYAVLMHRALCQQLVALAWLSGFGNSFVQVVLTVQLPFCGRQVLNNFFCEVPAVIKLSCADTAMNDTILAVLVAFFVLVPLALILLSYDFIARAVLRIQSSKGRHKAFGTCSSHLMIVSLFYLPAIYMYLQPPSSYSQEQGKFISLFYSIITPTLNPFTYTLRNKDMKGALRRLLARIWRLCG
Procedure, shortened: as §1

SMILES	odorant receptor agonist call
CC1=C(O)C(=O)C(C)O1 (stereo not given)	inactive
O=c1ccc2ccccc2o1	inactive
c1ccc2ncccc2c1	inactive
CC1=C(O)C(=O)OC1C (stereo not given)	inactive
CCCCCCC=CCCC=O	inactive
CCCC(S)CCOC(C)=O (stereo not given)	inactive

test system: T4, OR2BB; conditions: stereoisomer not certain
T4 sequence (whole entry): T3 sequence (whole entry) with D223G, T293I, D300G
Procedure, shortened: as §1

SMILES	odorant receptor agonist call
O=c1ccc2ccccc2o1	active
c1ccc2ncccc2c1	active
c1coc(CSSCc2ccco2)c1	active

test system: T5, OR2BB; conditions: stereoisomer not certain
T5 sequence (whole entry): T3 sequence (whole entry) with D223G
Procedure, shortened: as §1

SMILES	odorant receptor agonist call
CC1=C(O)C(=O)C(C)O1 (stereo not given)	inactive
O=c1ccc2ccccc2o1	active
c1ccc2ncccc2c1	active
CC1=C(O)C(=O)OC1C (stereo not given)	inactive
c1coc(CSSCc2ccco2)c1	active
CCCCCCC=CCCC=O	inactive
CCCC(S)CCOC(C)=O (stereo not given)	inactive

molecular target: T6, OR2C1 (Homo sapiens) (UniProt O95371); conditions: stereoisomer not certain
T6 sequence (whole entry): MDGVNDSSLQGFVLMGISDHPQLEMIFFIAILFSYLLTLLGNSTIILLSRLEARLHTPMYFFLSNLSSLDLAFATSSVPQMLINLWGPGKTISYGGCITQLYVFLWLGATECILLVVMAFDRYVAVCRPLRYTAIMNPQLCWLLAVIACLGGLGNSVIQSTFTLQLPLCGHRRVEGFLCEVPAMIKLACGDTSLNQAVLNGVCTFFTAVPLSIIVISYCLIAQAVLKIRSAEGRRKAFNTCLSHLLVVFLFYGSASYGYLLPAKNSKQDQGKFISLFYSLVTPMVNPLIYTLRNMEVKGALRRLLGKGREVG
Procedure, shortened: as §1

SMILES	odorant receptor agonist call
CCCCCC(=O)C(C)C(C)=O (stereo not given)	inactive
CCCCCCCCC(=O)O	inactive
CCCCCC1=C(C)CCC1=O	inactive
CCCCCCCC(=O)[O-].[H+]	inactive
CCCCCCCCCS	active
CCCCC(=O)CC	inactive
CC1=C(O)C(=O)C(C)O1 (stereo not given)	inactive
O=c1ccc2ccccc2o1	inactive
O=C1CCOc2ccccc21	inactive
CC(C)=CCCC(C)=CCO	inactive
CC(=O)c1c(C)c([N+](=O)[O-])c(C(C)(C)C)c([N+](=O)[O-])c1C	inactive
CCC(=O)C(=O)CC	inactive
CCCCCCCCCO	inactive
CCOC(=O)C(C)C	inactive
CCC(S)C(C)CO (stereo not given)	inactive
CC(=O)OCc1ccccc1	inactive
CC1CCCCCCCCCCCCC(=O)C1 (stereo not given)	inactive
CC(CO)CS (stereo not given)	inactive
CC1=C(O)C(=O)OC1C (stereo not given)	inactive
CCCCCCOC(C)=O	inactive
CCCC(C)=O	inactive
CCCCCC(S)C(C)CO (stereo not given)	inactive
CC(C)=CCCC(C)CCO (stereo not given)	inactive
CCC(=O)O	inactive
CCCCC(S)C(C)CO (stereo not given)	inactive
CCCCCCC=CCCC=O	inactive
CCCC(S)CCOC(C)=O (stereo not given)	inactive

test system: T7, OR2C1; conditions: stereoisomer not certain
T7 sequence (whole entry): T6 sequence (whole entry) with C149W
Procedure, shortened: as §1

SMILES	odorant receptor agonist call
CC1=C(O)C(=O)C(C)O1 (stereo not given)	inactive
CC1=C(O)C(=O)OC1C (stereo not given)	inactive
c1coc(CSSCc2ccco2)c1	inactive
CCCCCCC=CCCC=O	inactive
CCCC(S)CCOC(C)=O (stereo not given)	inactive
